Calls of active or inactive are those of the source. The rule behind the calls is not given here.
What was measured:
Dopamine receptor = assay: Binding affinity for dopamine receptor in rat striatal membrane using [3H]haloperidol as radioligand; assay type: cell membranes, Striatum
Procedure, shortened: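 Nonspecific binding defined with (+)-butaclamol at 0.1 μM final. IC50 fitted by nonlinear curve fit from four or five concentrations in triplicate.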

Mus musculus [1] = species: Mus musculus; assay: Ability to inhibit locomotor activity using ataxia test.; assay type: functional; details: read-out: MED
Procedure, shortened: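 Male Swiss–Webster mice (20–30 g, unfasted), nine per dose in groups of three, dosed ip in 0.2% methocel (dose as parent compound) 1 h before testing. Ataxia was scored first on an inverted screen over 60 s as % of mice falling. […] ED50 from at least three doses.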

Rattus norvegicus [2] = assay: Suppression of conditional avoidance after peroral administration; assay type: functional; details: po
Procedure, shortened: (§1)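 Fasted male Wistar rats (150–250 g) were trained to jump to a platform at a buzzer to avoid grid shock (1.1 mA/s). After oral dosing they were tested every 20 min for 6 h over 19 trials, 10 rats per dose, each rat used once. Peak effect was the mean of the four consecutive trials with the largest effect, computed from response latency. ED50 read graphically from at least three doses.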

Rattus norvegicus [3] = species: Rattus norvegicus; assay: Compound was tested for its potential to produce clonic seizures in rats; + indicates compound is causing seizures; assay type: functional, organism-based
Procedure, shortened: (§2)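 Any sign of seizure marked the compound as seizure-causing; the outcome was not quantified.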

Rattus norvegicus [4] = species: Rattus norvegicus; assay: Compound was tested for its potential to produce clonic seizures in rats; + indicates that they are causing seizures; assay type: functional, organism-based; procedure, shortened: as §2
[5] = Compound was tested for inhibition of extrapyramidal side effect test in cebus monkey; assay type: functional; details: read-out: MED
Procedure, shortened: (§3)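 Groups of three to six were then dosed by gavage and observed hourly for 6–8 h for dystonia or dyskinesia. Any unequivocal sign counted as a positive response. Minimal effective dose was determined in at least three animals.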

Mus musculus [6] = assay: Compound was tested for inhibition of apomorphine-induced climbing in mice after intraperitoneal administration; assay type: functional; details: ip
Procedure, shortened: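 Male Swiss–Webster mice (25–35 g), ten per dose, acclimated 30 min in cylindrical cages, dosed ip, then given apomorphine 3 mg/kg sc 1 h later. Climbing scored in 30-s tests every 5 min for 30 min, starting 15 min after apomorphine. At least three doses; ED50 by nonlinear regression.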

Rattus norvegicus [7] = assay: The compound was tested for inhibition of conditional avoid in rats after peroral administration; assay type: functional; details: po; procedure, shortened: as §1
[8] = Inhibition of sidman avoid in squirrel monkeys after peroral administration; assay type: functional; details: po
Procedure, shortened: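 Mature squirrel monkeys, trained on a modified Sidman avoidance lever schedule, were dosed orally and tested in 6-h sessions. Inhibition was expressed as % of each animal's own nondrug responding. At least three doses were given to four animals, with sessions at least 1 week apart. ED50 from nonlinear regression.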

[9] = Binding affinity against […] in rat striatal membrane using [3H]haloperidol
[10] = target: T1, Beta-2 adrenergic receptor (Rattus norvegicus, UniProt P10608); assay: (§4) Binding affinity against beta-2 adrenergic receptor in rat brain using [3H]DHA; assay type: tissue-based
Procedure, shortened: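 β2 binding on rat cerebellum membranes (male Long–Evans rats, 150–250 g) with [3H]dihydroalprenolol, 0.5 nM final. Nonspecific binding defined with (-)-alprenolol, 1 μM final. IC50 from four or five concentrations by nonlinear curve fit.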

[11] = Extrapyramidal side effect test in cebus monkey; assay type: functional; details: read-out: MED; procedure, shortened: as §3
Canis familiaris = assay: Compound was tested for inhibition of emesis test in dogs administered perorally; antiemetic; assay type: functional, organism-based; details: Canis lupus familiaris
Mus musculus [12] = assay: Compound was tested for inhibition of locomotor activity and ataxia in mice after intraperitoneal administration; assay type: functional; details: ip
Procedure, shortened: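 Unfasted male Swiss–Webster mice (20–30 g), nine per dose in groups of three, given compound ip in 0.2% methocel 1 h before testing. Ataxia assessed by 60-s inverted screen test, then photocell actophotometer locomotion recorded over 60 min as percent inhibition versus vehicle. At least three doses.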

Rattus norvegicus [13] = assay: Compound was tested for inhibition of conditional avoid in rats after peroral administration; assay type: functional; details: po
Procedure, shortened: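 Fasted male Wistar rats (150–250 g) trained to jump to a platform at a buzzer to avoid grid shock (1.1 mA/s). After oral dosing, tested every 20 min for 6 h over 19 trials, 10 rats per dose. Peak effect from four consecutive trials using response latency. ED50 read graphically from at least three doses.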

[14] = Compound was tested for inhibition of sidman avoid in squirrel monkeys after peroral administration; details: Saimiri, po
Rattus norvegicus [15] = assay: Compound was tested for serum prolactin assay method in rats at 1 mg/kg dose after peroral administration; assay type: functional; details: route oral
Procedure, shortened: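 Seven-week-old male Sprague–Dawley rats, five per group, were dosed orally and killed by decapitation 1 h later. Serum prolactin from trunk blood was measured by radioimmunoassay with [125I]-PRL and expressed as % of control (mean ± SEM).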

Rattus norvegicus [16] = assay: Antagonized affect on the accumulation of the brain dopamine induced by butyrolactone (GBL) at 10 mg/kg after intraperitoneal administration; assay type: functional; design: scale not given: the % may be the effect or the level left
Rattus norvegicus [17] = assay: Antagonized affect on the accumulation of the brain dopamine induced by butyrolactone (GBL) at 5 mg/kg after intraperitoneal administration; assay type: functional; design: scale not given: the % may be the effect or the level left
Adenylate cyclase = assay: The compound was tested for adenylate cyclase activity in rat corpus striatum; assay type: tissue-based
Procedure, shortened: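 Striatal homogenates from male Long–Evans rats (200–300 g). Test substance concentration varied with dopamine held at 20 μM. Cyclic AMP formed was measured by radioimmunoassay, in triplicate.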

[18] = target: Beta-1 adrenergic receptor (Rattus norvegicus, UniProt P18090); assay: Binding affinity against beta-1 adrenergic receptor in rat brain using [3H]DHA; assay type: tissue-based
Procedure, shortened: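 β1 binding was run on rat cerebral cortex membranes from male Long–Evans rats (150–250 g) with [3H]dihydroalprenolol at 0.5 nM final. Nonspecific binding was defined with (−)-alprenolol at 1 μM final. IC50 from four or five concentrations by nonlinear curve fit.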

[19] = target: T1, Beta-2 adrenergic receptor; assay: as §4; assay type: tissue-based; remark: listed apart in the source
Procedure, shortened: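 β2 sites in rat cerebellum membranes (male Long-Evans, 150–250 g) with [3H]dihydroalprenolol at 0.5 nM final. (-)-Alprenolol at 1 μM final defined the reference. IC50 from four or five concentrations by nonlinear curve fit.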

Rattus norvegicus [20] = assay: Compound was tested for its affect on the accumulation of the dopamine metabolite homovanillic acid (HAV) in the rat striatum at 1 mg/kg dose after peroral administration; assay type: functional; details: route oral
Procedure, shortened: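 Male Long–Evans rats were dosed orally and decapitated 2 h later. Striatal HVA was isolated on Sephadex G-10 and measured spectrofluorometrically, expressed as % control ± SEM.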

T1 sequence (P10608 whole entry): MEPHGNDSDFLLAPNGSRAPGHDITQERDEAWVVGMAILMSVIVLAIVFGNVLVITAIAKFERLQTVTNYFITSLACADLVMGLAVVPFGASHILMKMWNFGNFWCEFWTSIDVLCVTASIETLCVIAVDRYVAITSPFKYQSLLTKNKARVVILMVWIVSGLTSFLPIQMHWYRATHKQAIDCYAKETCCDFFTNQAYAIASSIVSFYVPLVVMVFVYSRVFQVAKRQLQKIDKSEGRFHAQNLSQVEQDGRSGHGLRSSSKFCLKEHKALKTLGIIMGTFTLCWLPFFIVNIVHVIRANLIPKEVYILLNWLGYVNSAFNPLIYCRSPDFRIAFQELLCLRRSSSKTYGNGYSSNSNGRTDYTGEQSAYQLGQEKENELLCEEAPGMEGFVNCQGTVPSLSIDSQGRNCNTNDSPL
Sequence of Beta-1 adrenergic receptor (P18090 whole entry): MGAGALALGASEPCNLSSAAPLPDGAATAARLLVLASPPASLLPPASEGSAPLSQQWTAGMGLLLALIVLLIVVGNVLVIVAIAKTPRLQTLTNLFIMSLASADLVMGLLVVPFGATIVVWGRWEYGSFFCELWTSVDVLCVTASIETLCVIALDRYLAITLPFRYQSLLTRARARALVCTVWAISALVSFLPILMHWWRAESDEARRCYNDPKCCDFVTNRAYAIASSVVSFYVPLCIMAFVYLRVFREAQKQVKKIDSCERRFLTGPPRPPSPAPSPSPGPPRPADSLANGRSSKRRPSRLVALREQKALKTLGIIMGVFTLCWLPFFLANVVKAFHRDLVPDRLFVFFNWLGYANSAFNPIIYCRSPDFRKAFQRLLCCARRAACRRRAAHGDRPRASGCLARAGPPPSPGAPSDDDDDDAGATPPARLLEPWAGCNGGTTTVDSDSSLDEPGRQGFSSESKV

Row | SMILES | IC50 (Dopamine receptor) | minimal effective dose (Mus musculus [1]) | ED50 (Rattus norvegicus [2]) | further results
1 | Cc1nn(C)c(NC(=O)CNCCN(C(C)C)C(C)C)c1C(=O)c1ccccc1F | > 10 µM | 100 mg/kg | 71 mg/kg | –
2 | CCCNc1c(C(=O)c2ccccc2F)c(C)nn1C | – | < 10 mg/kg | – | Clonic seizures (Rattus norvegicus [3]): causing seizures
3 | CNc1c(C(=O)c2ccccc2F)c(C)nn1C | – | 30 mg/kg | – | Clonic seizures (Rattus norvegicus [3]): causing seizures
4 | Cc1nn(C)c(NC(=O)C(Cl)Cl)c1C(=O)c1ccccc1F | – | 30 mg/kg | – | Clonic seizures (Rattus norvegicus [4]): causing seizures
5 | Cc1nn(C)c(NC(=O)C(C)(C)N2CCCC2)c1C(=O)c1ccccc1F | > 10 µM | > 100 mg/kg | > 56 mg/kg | –
6 | Cc1nn(C)c(NC(=O)C(F)(F)F)c1C(=O)c1ccccc1F | – | < 10 mg/kg | – | Clonic seizures (Rattus norvegicus [3]): causing seizures
7 | CSc1ccc2c(c1)N(CCC1CCCCN1C)c1ccccc1S2 (stereo not given) [THIORIDAZINE] | – | – | – | minimal effective dose [5]: 2.5 mg/kg; ED50 (Mus musculus [6]): 3.4 mg/kg; ED50 (Rattus norvegicus [7]): 5.8 mg/kg; ED50 [8]: 4.3 mg/kg
8 | Cc1nn(C)c(NC(=O)CNCCCNC(C)(C)C)c1C(=O)c1ccccc1F | – | 30 mg/kg | 46 mg/kg | IC50 [9]: > 10 µM
9 | Cc1nn(C)c(NC(=O)CNCCN2CCCCC2)c1C(=O)c1ccccc1F | > 10 µM | 30 mg/kg | 38 mg/kg | –
10 | Cc1nn(C)c(NC(=O)CNCCCN2CCCC(C)C2)c1C(=O)c1ccccc1F (stereo not given) | > 10 µM | 100 mg/kg | 100 mg/kg | –
11 | Cc1nn(C)c(NC(=O)CN2CCC(c3ccccc3)CC2)c1C(=O)c1ccccc1F | > 10 µM | 30 mg/kg | 100 mg/kg | –
12 | Cc1nn(C)c(NC(=O)CN2CCCC2)c1C(=O)c1ccccc1F | > 10 µM | 30 mg/kg | 48 mg/kg | –
13 | Cc1nn(C)c(NC(=O)CNCCCN2CCC(C)CC2)c1C(=O)c1ccccc1F | > 10 µM | 100 mg/kg | – | –
14 | CC(=O)Nc1c(C(=O)c2ccccc2F)c(C)nn1C | – | 30 mg/kg | – | Clonic seizures (Rattus norvegicus [3]): causing seizures
15 | Cc1nn(C)c(NC(=O)CNCCCN(C)C)c1C(=O)c1ccccc1F | > 10 µM | 80 mg/kg | 56 mg/kg | –
16 | CN1CCN(C2=Nc3cc(Cl)ccc3Nc3ccccc32)CC1 [CLOZAPINE] | – | – | – | IC50 [10]: > 10 µM; minimal effective dose [11]: > 30 mg/kg; MED (Canis familiaris): Active; ED50 (Mus musculus [6]): 10 mg/kg; ED50 (Mus musculus [12]): 5.65 mg/kg; ED50 (Rattus norvegicus [13]): 22 mg/kg; ED50 [14]: 4.1 mg/kg
17 | Cc1nn(C)c(NC(=O)C(C)N2CCCC2)c1C(=O)c1ccccc1F (stereo not given) | > 10 µM | 100 mg/kg | > 100 mg/kg | –
18 | Cc1nn(C)c(N(C)S(C)(=O)=O)c1C(=O)c1ccccc1F | – | > 90 mg/kg | – | Clonic seizures (Rattus norvegicus [3]): causing seizures
19 | CC(C)C[C@H]1C(=O)N2CCC[C@H]2[C@]2(O)O[C@](NC(=O)[C@@H]3C=C4c5cccc6[nH]c(Br)c(c56)C[C@H]4N(C)C3)(C(C)C)C(=O)N12 [BROMOCRIPTINE] | – | – | – | Control (Rattus norvegicus [15]): 32.7%; Control (Rattus norvegicus [16]): 82.4%
20 | CN1CCc2cccc3c2[C@H]1Cc1ccc(O)c(O)c1-3 [APOMORPHINE] | – | – | – | Control (Rattus norvegicus [17]): 75%
21 | Cc1nn(C)c(NC(=O)CCN2CCCC2)c1C(=O)c1ccccc1F | > 10 µM | 100 mg/kg | 15 mg/kg | –
22 | OCCN1CCN(CCCN2c3ccccc3Sc3ccc(C(F)(F)F)cc32)CC1 [FLUPHENAZINE] | – | – | – | IC50 (Adenylate cyclase): 0.08 µM
23 | Cc1nn(C)c(NC(=O)CN2CCCCC2)c1C(=O)c1ccccc1F | > 10 µM | 30 mg/kg | > 100 mg/kg | –
24 | Cc1nn(C)c(N(C)C(=O)C(F)(F)F)c1C(=O)c1ccccc1F | – | > 100 mg/kg | – | Clonic seizures (Rattus norvegicus [3]): causing seizures
25 | Cc1nn(C)c(NC(=O)CN(C)CCCN2CCCCC2C)c1C(=O)c1ccccc1F (stereo not given) | > 10 µM | 30 mg/kg | 21 mg/kg | –
26 | Cc1nn(C)c(NC(=O)CN2CCC3(CC2)C(=O)NCN3c2ccccc2)c1C(=O)c1ccccc1F | > 10 µM | 100 mg/kg | 15.5 mg/kg | –
27 | Cc1nn(C)c(NC(=O)CNCCCN2CCCCC2)c1C(=O)c1ccccc1F | > 10 µM | 100 mg/kg | 16 mg/kg | –
28 | O=C(CCCN1CCC(O)(c2ccc(Cl)cc2)CC1)c1ccc(F)cc1 [HALOPERIDOL] | – | – | – | IC50 [18]: > 10 µM; IC50 [19]: > 10 µM; Control (Rattus norvegicus [20]): 348.9%; Control (Rattus norvegicus [15]): 224%
29 | Cc1nn(C)c(N(C)C(=O)CNCCCN2CCCCC2C)c1C(=O)c1ccccc1F (stereo not given) | > 10 µM | > 100 mg/kg | > 100 mg/kg | –

From ChEMBL document CHEMBL1123363, “(5-Amino-1,3-dimethyl-1H-pyrazol-4-yl)(2-fluorophenyl)methanones . A series of novel potential antipsychotic agents” (J Med Chem, 1986)
